These results are taken from ChEMBL document CHEMBL1641508, “Effect of structurally constrained oxime-ether linker on PPAR subtype selectivity: Discovery of a novel and potent series of PPAR-pan agonists” (Bioorg Med Chem, 2011).

SMILES strings stand for the structures. Active and inactive are the calls of the source. The rule behind the calls is not given here.

For the first assay, the target named is T1, Peroxisome proliferator-activated receptor alpha (Homo sapiens) (UniProt Q07869).
T1 sequence (whole entry): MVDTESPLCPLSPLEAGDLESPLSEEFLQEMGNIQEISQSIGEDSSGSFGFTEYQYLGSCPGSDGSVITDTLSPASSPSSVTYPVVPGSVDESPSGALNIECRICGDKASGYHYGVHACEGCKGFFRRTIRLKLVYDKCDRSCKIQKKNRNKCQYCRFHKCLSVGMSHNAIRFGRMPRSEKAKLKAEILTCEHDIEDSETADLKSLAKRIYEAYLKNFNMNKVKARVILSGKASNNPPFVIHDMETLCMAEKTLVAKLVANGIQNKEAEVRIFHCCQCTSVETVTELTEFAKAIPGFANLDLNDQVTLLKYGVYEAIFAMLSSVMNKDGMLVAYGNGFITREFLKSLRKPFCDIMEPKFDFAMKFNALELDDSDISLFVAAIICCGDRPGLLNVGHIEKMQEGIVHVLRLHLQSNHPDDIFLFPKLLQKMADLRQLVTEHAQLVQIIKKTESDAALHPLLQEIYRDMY
Kind of assay: Agonist activity at human PPARalpha expressed in HepG2 cells co-transfected with PPRE3-TK-luc assessed as beta-galactosidase activity after 20 to 22 hrs by luciferase based transactivation assay relative to WY-14643. It counts as functional, cell-based.
Settings: not given
The procedure, abridged: (§1)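 HepG2 (MEM, 10% FBS, NEAA, pyruvate, pen/strep) seeded 400,000 cells/well, transfected (Superfect) with pSG5 vector carrying full-length hPPAR cDNA plus PPRE3-TK-luc; 3 h at 37 °C, 5% CO2, then ligand-containing medium added, 20–22 h.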
Regarding `CC/C(=N\OCc1nc(-c2ccccc2)oc1C)c1ccc(OCC(=O)O)cc1`, the Emax was 42.5%.

For `CC/C(=N\OCc1sc(-c2ccc(C(F)(F)F)cc2)nc1C)c1ccc(OCC(=O)O)cc1`, the Emax came out at 97.5%.

Take `C/C(=N\OCc1sc(-c2ccc(C(F)(F)F)cc2)nc1C)c1ccc(OCC(=O)O)c(C)c1`: the Emax turned out to be 99.8%.

Take `C/C(=N\OCc1sc(-c2ccc(C(F)(F)F)cc2)nc1C)c1ccc(OCC(=O)O)cc1`: the Emax is 86.2%.

Take `C/C(=N\OCc1nc(-c2ccc(C)cc2)oc1C)c1ccc(OCC(=O)O)c(C)c1`: the Emax amounted to 45.3%.

As for `CCC/C(=N\OCc1nc(-c2ccc(C)cc2)oc1C)c1ccc(OCC(=O)O)c(C)c1`, the Emax is 33.3%.

As to `CCC/C(=N\OCc1nc(-c2ccccc2)oc1C)c1ccc(OCC(=O)O)c(C)c1`, the Emax came out at 14.1%.

As for `Cc1ccc(-c2nc(CO/N=C(/c3ccc(OCC(=O)O)c(C)c3)C3CCCCC3)c(C)o2)cc1`, the Emax was determined as 14.1%.

For `CC/C(=N\OCc1nc(-c2ccccc2)oc1C)c1ccc(OCC(=O)O)c(C)c1`, the Emax amounted to 56.4%.

Consider `C/C(=N\OCc1nc(-c2ccccc2)oc1C)c1ccc(OCC(=O)O)c(C)c1`, for which the Emax is 84.5%.

The target of the next assay is T2, Peroxisome proliferator-activated receptor alpha (Homo sapiens, UniProt Q07869).
T2 sequence (Q07869 whole entry): T1 sequence (whole entry)
Kind of assay: Agonist activity at human PPARalpha expressed in HepG2 cells co-transfected with PPRE3-TK-luc assessed as beta-galactosidase activity after 20 to 22 hrs by luciferase based transactivation assay. The assay is classed as functional, cell-based.
Settings: not given
As to `C/C(=N\OCc1sc(-c2ccc(C(F)(F)F)cc2)nc1C)c1ccc(OCC(=O)O)c(C)c1`, the EC50 (commonly the concentration needed to bring the measured effect to its halfway point) turned out to be 8 nM.

Take `C/C(=N\OCc1nc(-c2ccc(C)cc2)oc1C)c1ccc(OCC(=O)O)c(C)c1`: the EC50 turned out to be 150 nM.

For the molecule `C/C(=N\OCc1nc(-c2ccccc2)oc1C)c1ccc(OCC(=O)O)c(C)c1`, the half-maximal effective concentration (EC50) is 500 nM.

The target of another assay is T3, Peroxisome proliferator-activated receptor gamma (Homo sapiens, UniProt P37231).
T3 sequence (P37231 whole entry): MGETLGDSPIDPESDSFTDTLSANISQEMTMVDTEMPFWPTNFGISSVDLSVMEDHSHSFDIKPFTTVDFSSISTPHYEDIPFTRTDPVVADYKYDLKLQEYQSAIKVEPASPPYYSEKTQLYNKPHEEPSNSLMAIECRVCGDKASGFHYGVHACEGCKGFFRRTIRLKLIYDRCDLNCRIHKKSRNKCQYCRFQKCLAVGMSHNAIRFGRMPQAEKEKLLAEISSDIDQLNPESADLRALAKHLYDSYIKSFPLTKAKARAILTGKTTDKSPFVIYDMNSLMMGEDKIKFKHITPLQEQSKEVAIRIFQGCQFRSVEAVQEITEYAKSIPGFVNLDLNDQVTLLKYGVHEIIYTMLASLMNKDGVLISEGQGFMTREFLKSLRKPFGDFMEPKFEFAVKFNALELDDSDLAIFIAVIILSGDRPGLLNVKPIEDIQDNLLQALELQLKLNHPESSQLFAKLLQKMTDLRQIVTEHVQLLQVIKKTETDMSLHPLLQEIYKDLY
The assay is classed as functional, cell-based, HepG2.
Settings: not given
Consider `C/C(=N\OCc1sc(-c2ccc(C(F)(F)F)cc2)nc1C)c1ccc(OCC(=O)O)c(C)c1`, for which the EC50 was 6 nM.

As for `C/C(=N\OCc1nc(-c2ccc(C)cc2)oc1C)c1ccc(OCC(=O)O)c(C)c1`, the EC50 turned out to be 400 nM.

Take `C/C(=N\OCc1nc(-c2ccccc2)oc1C)c1ccc(OCC(=O)O)c(C)c1`: the EC50 was 300 nM.

In a further assay the target is T4, Peroxisome proliferator-activated receptor delta (Homo sapiens) (UniProt Q03181).
T4 sequence (whole entry): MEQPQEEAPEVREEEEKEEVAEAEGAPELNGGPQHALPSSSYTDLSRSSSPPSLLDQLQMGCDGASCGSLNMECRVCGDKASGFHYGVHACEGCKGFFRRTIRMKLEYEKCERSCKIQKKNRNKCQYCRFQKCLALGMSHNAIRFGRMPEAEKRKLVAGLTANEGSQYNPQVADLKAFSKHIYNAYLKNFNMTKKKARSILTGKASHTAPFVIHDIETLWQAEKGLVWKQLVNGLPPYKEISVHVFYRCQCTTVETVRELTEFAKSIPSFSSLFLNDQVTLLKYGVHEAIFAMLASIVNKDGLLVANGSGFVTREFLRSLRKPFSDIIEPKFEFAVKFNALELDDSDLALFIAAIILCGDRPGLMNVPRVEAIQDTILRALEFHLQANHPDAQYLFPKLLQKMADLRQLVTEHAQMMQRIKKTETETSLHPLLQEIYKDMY
Kind of assay: Agonist activity at human PPARdelta expressed in HepG2 cells co-transfected with PPRE3-TK-luc assessed as beta-galactosidase activity after 20 to 22 hrs by luciferase based transactivation assay relative to GW-501516. It counts as functional, cell-based.
Settings: not given
A digest of the protocol: as §1
As to `CC/C(=N\OCc1nc(-c2ccccc2)oc1C)c1ccc(OCC(=O)O)cc1`, the Emax turned out to be 46.4%.

Regarding `CC/C(=N\OCc1sc(-c2ccc(C(F)(F)F)cc2)nc1C)c1ccc(OCC(=O)O)cc1`, the Emax is 41.4%.

Consider `C/C(=N\OCc1sc(-c2ccc(C(F)(F)F)cc2)nc1C)c1ccc(OCC(=O)O)c(C)c1`, for which the Emax was 90.1%.

As to `C/C(=N\OCc1sc(-c2ccc(C(F)(F)F)cc2)nc1C)c1ccc(OCC(=O)O)cc1`, the Emax was determined as 60.6%.

Regarding `C/C(=N\OCc1nc(-c2ccc(C)cc2)oc1C)c1ccc(OCC(=O)O)c(C)c1`, the Emax came out at 67.6%.

For the molecule `CCC/C(=N\OCc1nc(-c2ccc(C)cc2)oc1C)c1ccc(OCC(=O)O)c(C)c1`, the Emax worked out at 46.8%.

For `CCC/C(=N\OCc1nc(-c2ccccc2)oc1C)c1ccc(OCC(=O)O)c(C)c1`, the Emax is 51.7%.

Consider `Cc1ccc(-c2nc(CO/N=C(/c3ccc(OCC(=O)O)c(C)c3)C3CCCCC3)c(C)o2)cc1`, for which the Emax came out at 56.6%.

For the molecule `CC/C(=N\OCc1nc(-c2ccccc2)oc1C)c1ccc(OCC(=O)O)c(C)c1`, the Emax worked out at 72.3%.

Consider `C/C(=N\OCc1nc(-c2ccccc2)oc1C)c1ccc(OCC(=O)O)c(C)c1`, for which the Emax worked out at 74.5%.

The target in a further assay is T5, Peroxisome proliferator-activated receptor delta (Homo sapiens, UniProt Q03181).
T5 sequence (Q03181 whole entry): T4 sequence (whole entry)
Briefly: Agonist activity at human PPARdelta expressed in HepG2 cells co-transfected with PPRE3-TK-luc assessed as beta-galactosidase activity after 20 to 22 hrs by luciferase based transactivation assay.
Settings: not given
The assay is classed as functional, cell-based.
Consider `C/C(=N\OCc1sc(-c2ccc(C(F)(F)F)cc2)nc1C)c1ccc(OCC(=O)O)c(C)c1`, for which the EC50 was 10 nM.

Turning to `C/C(=N\OCc1nc(-c2ccc(C)cc2)oc1C)c1ccc(OCC(=O)O)c(C)c1`, the EC50 was found to be 300 nM.

With `C/C(=N\OCc1nc(-c2ccccc2)oc1C)c1ccc(OCC(=O)O)c(C)c1`, the EC50 was determined as 800 nM.

Another assay relates to Mus musculus. Kind of assay: Antihyperglycemic activity in db/db mouse assessed as reduction of serum glucose level at 10 mg/kg, po qd for 14 days relative to control. The assay is classed as functional. Details: scale not given: the % may be the effect or the level left.
Settings: not given
The procedure, abridged:
(§2)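 Male db/db mice, 12–14 weeks, 30–40 g, tail-bled before the study. Groups of six were matched for plasma glucose, TG and TC. Dosing was oral once daily for 14 days, with vehicle 0.5% methylcellulose in water, and mice were fed ad libitum. About 1 h after the last dose, mice were tail-bled and serum/plasma glucose and TG measured. Values are % change versus vehicle-treated mice, mean ± SD (n = 6).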
As to `C/C(=N\OCc1sc(-c2ccc(C(F)(F)F)cc2)nc1C)c1ccc(OCC(=O)O)c(C)c1`, the Activity was -23.2%.

Take `C/C(=N\OCc1nc(-c2ccccc2)oc1C)c1ccc(OCC(=O)O)c(C)c1`: the Activity is on record as -59.9%.

Another assay has as its system Mus musculus. Briefly: Antihyperlipidemic activity in db/db mouse assessed as reduction of serum triglyceride level at 10 mg/kg, po qd for 14 days relative to control. The assay is classed as functional. Details: scale not given: the % may be the effect or the level left.
Settings: not given
A digest of the protocol: as §2
As for `C/C(=N\OCc1sc(-c2ccc(C(F)(F)F)cc2)nc1C)c1ccc(OCC(=O)O)c(C)c1`, the Activity is reported as -36.5%.

Turning to `C/C(=N\OCc1nc(-c2ccccc2)oc1C)c1ccc(OCC(=O)O)c(C)c1`, the Activity is on record as -52.4%.

A further assay has as its system Syrian golden hamster. Briefly: Antihyperlipidemic activity in high fat-high cholesterol-fructose fed hamster assessed as increase of serum HDL-cholesterol level at 10 mg/kg, po qd for 14 days. The assay is classed as functional, organism-based. Details: dose 10 mg/kg. The settings on record: Mesocricetus auratus.
Take `C/C(=N\OCc1sc(-c2ccc(C(F)(F)F)cc2)nc1C)c1ccc(OCC(=O)O)c(C)c1`: the result was Active.

In the case of `C/C(=N\OCc1nc(-c2ccccc2)oc1C)c1ccc(OCC(=O)O)c(C)c1`, the result was Active.

For another assay, the system named is Syrian golden hamster. Briefly: Antihyperlipidemic activity in high fat-high cholesterol-fructose fed hamster assessed as decrease of serum LDL-cholesterol level at 10 mg/kg, po qd for 14 days. It counts as functional, organism-based. More on the design: dose 10 mg/kg. The note with it: Mesocricetus auratus.
Consider `C/C(=N\OCc1sc(-c2ccc(C(F)(F)F)cc2)nc1C)c1ccc(OCC(=O)O)c(C)c1`, for which the outcome was Active.

As for `C/C(=N\OCc1nc(-c2ccccc2)oc1C)c1ccc(OCC(=O)O)c(C)c1`, the outcome was Active.
